Source: ChEMBL document CHEMBL1124366, “Synthesis and biological properties of N63-carboxamides of teicoplanin antibiotics. Structure-activity relationships” (J Med Chem, 1989)
Values after ≈ are worked out from the molar mass of the structure shown. Blank lines part the entries; values can stand above or below the compound they belong to.

Columns and labels:
Format in all cases: functional
[1] = test system: Staphylococcus epidermidis; assay: In vitro minimum inhibitory concentration against Staphylococcus epidermis ATCC 12228
[2] = test system: Enterococcus faecalis; assay: In vitro minimum inhibitory concentration against Streptococcus faecalis ATCC 7080
[3] = test system: Streptococcus pneumoniae; assay: In vitro minimum inhibitory concentration against Streptococcus pneumoniae UC41
[4] = test system: Escherichia coli; assay: In vitro minimum inhibitory concentration against Escherichia coli SKF 12140
[5] = test system: Streptococcus pyogenes; assay: Subcutaneously administration into mice infected with Streptococcus pyogenes C 203; settings: sc
Procedure, shortened: (§1)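 Mice (five per treatment group, five groups) infected intraperitoneally with about 10⁵ cells of Strep. pyogenes C 203, about 100× the LD50. ED50 (mg/kg) was calculated from the percentage of mice surviving at each dose on day 7.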

[6] = test system: Pseudomonas aeruginosa; assay: In vitro minimum inhibitory concentration against Pseudomonas aeruginosa ATCC 10145
[7] = test system: Proteus vulgaris; assay: In vitro minimum inhibitory concentration against Proteus vulgaris X 19 ATCC 881
[8] = test system: Streptococcus pyogenes; assay: In vitro minimum inhibitory concentration against Streptococcus pyogenes C 203
[9] = test system: Staphylococcus aureus; assay: In vitro minimum inhibitory concentration against Staphylococcus aureus Tour
[10] = test system: Staphylococcus haemolyticus; assay: In vitro minimum inhibitory concentration against Staphylococcus hemolyticus 602 cell line; settings: strain 602
[11] = test system: Streptococcus pyogenes; assay: In vivo effective dose given perorally to mice infected with Streptococcus pyogenes C 203; settings: po; procedure, shortened: as §1

MIC [1]: 0.03 µg/mL (≈ 0.0234 µM) | MIC [2]: 0.12 µg/mL (≈ 0.0937 µM) | MIC [3]: 0.12 µg/mL (≈ 0.0937 µM) | MIC [4]: 16 µg/mL (≈ 12.5 µM) | MIC [6]: 32 µg/mL (≈ 25 µM) | MIC [7]: 64 µg/mL (≈ 50 µM) | MIC [8]: 0.12 µg/mL (≈ 0.0937 µM) | MIC [9]: 0.06 µg/mL (≈ 0.0468 µM)
SMILES: CN1CCN(C(=O)[C@H]2NC(=O)[C@H]3NC(=O)[C@H](NC(=O)[C@@H]4NC(=O)[C@H]5NC(=O)[C@@H](Cc6ccc(c(Cl)c6)Oc6cc4cc(c6O)Oc4ccc(cc4Cl)[C@H]3O)NC(=O)[C@H](N)c3ccc(O)c(c3)Oc3cc(O)cc5c3)c3ccc(O)c(c3)-c3c(O)cc(O)cc32)CC1
ED50 [5]: 0.95 mg/kg

MIC [1]: 0.03 µg/mL (≈ 0.0229 µM) | MIC [2]: 0.12 µg/mL (≈ 0.0915 µM) | MIC [3]: 0.12 µg/mL (≈ 0.0915 µM) | MIC [4]: 8 µg/mL (≈ 6.1 µM) | MIC [6]: 32 µg/mL (≈ 24.4 µM) | MIC [7]: 32 µg/mL (≈ 24.4 µM) | MIC [8]: 0.06 µg/mL (≈ 0.0458 µM) | MIC [9]: 0.12 µg/mL (≈ 0.0915 µM)
SMILES: CCN(CC)CCCNC(=O)[C@H]1NC(=O)[C@H]2NC(=O)[C@H](NC(=O)[C@@H]3NC(=O)[C@H]4NC(=O)[C@@H](Cc5ccc(c(Cl)c5)Oc5cc3cc(c5O)Oc3ccc(cc3Cl)[C@H]2O)NC(=O)[C@H](N)c2ccc(O)c(c2)Oc2cc(O)cc4c2)c2ccc(O)c(c2)-c2c(O)cc(O)cc21
ED50 [5]: 0.18 mg/kg

MIC [1]: 0.06 µg/mL (≈ 0.0308 µM) | MIC [2]: 0.12 µg/mL (≈ 0.0615 µM) | MIC [3]: 0.12 µg/mL (≈ 0.0615 µM) | MIC [8]: 0.06 µg/mL (≈ 0.0308 µM) | MIC [9]: 0.12 µg/mL (≈ 0.0615 µM)
SMILES: CNCCN(C)C(=O)[C@H]1NC(=O)[C@H]2NC(=O)[C@H](NC(=O)[C@@H]3NC(=O)[C@H]4NC(=O)[C@@H](Cc5ccc(c(Cl)c5)Oc5cc3cc(c5O[C@@H]3O[C@@H](CO)[C@@H](O)[C@H](O)[C@@H]3NC(=O)CCCCCCC(C)C)Oc3ccc(cc3Cl)[C@H]2O[C@@H]2O[C@@H](CO)[C@@H](O)[C@H](O)[C@@H]2NC(C)=O)NC(=O)[C@H](N)c2ccc(O)c(c2)Oc2cc(O)cc4c2)c2ccc(O)c(c2)-c2c(O[C@H]3O[C@H](CO)[C@@H](O)[C@@H](O)[C@@H]3O)cc(O)cc21
MIC [10]: 1 µg/mL (≈ 0.513 µM) | ED50 [11]: 72 mg/kg | ED50 [5]: 0.1 mg/kg

MIC [1]: 0.06 µg/mL (≈ 0.0308 µM) | MIC [2]: 0.12 µg/mL (≈ 0.0615 µM) | MIC [3]: 0.12 µg/mL (≈ 0.0615 µM) | MIC [8]: 0.06 µg/mL (≈ 0.0308 µM) | MIC [9]: 0.12 µg/mL (≈ 0.0615 µM)
SMILES: CC(=O)N[C@@H]1[C@H](O[C@@H]2c3ccc(c(Cl)c3)Oc3cc4cc(c3O[C@@H]3O[C@@H](CO)[C@@H](O)[C@H](O)[C@@H]3NC(=O)CCCCCCC(C)C)Oc3ccc(cc3Cl)C[C@H]3NC(=O)[C@H](N)c5ccc(O)c(c5)Oc5cc(O)cc(c5)[C@H](NC3=O)C(=O)N[C@H]4C(=O)N[C@H]3C(=O)N[C@@H]2C(=O)N[C@H](C(=O)NCCCCN)c2cc(O)cc(O[C@H]4O[C@H](CO)[C@@H](O)[C@@H](O)[C@@H]4O)c2-c2cc3ccc2O)O[C@@H](CO)[C@@H](O)[C@@H]1O
MIC [10]: 0.12 µg/mL (≈ 0.0615 µM) | ED50 [11]: 90 mg/kg | ED50 [5]: 0.07 mg/kg

MIC [1]: 0.12 µg/mL (≈ 0.0612 µM) | MIC [2]: 0.12 µg/mL (≈ 0.0612 µM) | MIC [3]: 0.06 µg/mL (≈ 0.0306 µM) | MIC [8]: 0.06 µg/mL (≈ 0.0306 µM) | MIC [9]: 0.12 µg/mL (≈ 0.0612 µM)
SMILES: CCCCC/C=C/CCC(=O)N[C@@H]1[C@H](Oc2c3cc4cc2Oc2ccc(cc2Cl)[C@@H](O[C@@H]2O[C@@H](CO)[C@@H](O)[C@H](O)[C@@H]2NC(C)=O)[C@@H]2NC(=O)[C@H](NC(=O)[C@@H]4NC(=O)[C@H]4NC(=O)[C@@H](Cc5ccc(c(Cl)c5)O3)NC(=O)[C@H](N)c3ccc(O)c(c3)Oc3cc(O)cc4c3)c3ccc(O)c(c3)-c3c(O[C@H]4O[C@H](CO)[C@@H](O)[C@@H](O)[C@@H]4O)cc(O)cc3[C@@H](C(=O)NC3CCNCC3)NC2=O)O[C@@H](CO)[C@@H](O)[C@@H]1O
MIC [10]: 1 µg/mL (≈ 0.51 µM) | ED50 [11]: 89.6 mg/kg | ED50 [5]: 0.08 mg/kg

Further lines, the compound ahead of its results:

SMILES: N[C@H]1C(=O)N[C@@H]2Cc3ccc(c(Cl)c3)Oc3cc4cc(c3O)Oc3ccc(cc3Cl)[C@@H](O)[C@@H]3NC(=O)[C@H](NC(=O)[C@@H]4NC(=O)[C@@H](NC2=O)c2cc(O)cc(c2)Oc2cc1ccc2O)c1ccc(O)c(c1)-c1c(O)cc(O)cc1[C@@H](C(=O)NCCCCCC(=O)N[C@@H]1[C@@H](O)[C@@H](O)[C@@H](CO)O[C@H]1O)NC3=O
MIC [1]: 0.06 µg/mL (≈ 0.0407 µM) | MIC [2]: 0.25 µg/mL (≈ 0.17 µM) | MIC [3]: 0.25 µg/mL (≈ 0.17 µM) | MIC [4]: 64 µg/mL (≈ 43.4 µM) | ED50 [5]: 2.9 mg/kg | MIC [6]: > 128 µg/mL | MIC [7]: > 128 µg/mL | MIC [8]: 0.12 µg/mL (≈ 0.0815 µM) | MIC [9]: 0.12 µg/mL (≈ 0.0815 µM)

SMILES: N[C@H]1C(=O)N[C@@H]2Cc3ccc(c(Cl)c3)Oc3cc4cc(c3O)Oc3ccc(cc3Cl)[C@@H](O)[C@@H]3NC(=O)[C@H](NC(=O)[C@@H]4NC(=O)[C@@H](NC2=O)c2cc(O)cc(c2)Oc2cc1ccc2O)c1ccc(O)c(c1)-c1c(O)cc(O)cc1[C@@H](C(=O)NCCN1CCCC1)NC3=O
MIC [1]: 0.016 µg/mL (≈ 0.0124 µM) | MIC [2]: 0.12 µg/mL (≈ 0.0927 µM) | MIC [3]: 0.12 µg/mL (≈ 0.0927 µM) | MIC [4]: 8 µg/mL (≈ 6.18 µM) | ED50 [5]: 1.6 mg/kg | MIC [6]: 64 µg/mL (≈ 49.4 µM) | MIC [7]: 64 µg/mL (≈ 49.4 µM) | MIC [8]: 0.06 µg/mL (≈ 0.0463 µM) | MIC [9]: 0.06 µg/mL (≈ 0.0463 µM)

SMILES: N[C@H]1C(=O)N[C@@H]2Cc3ccc(c(Cl)c3)Oc3cc4cc(c3O)Oc3ccc(cc3Cl)[C@@H](O)[C@@H]3NC(=O)[C@H](NC(=O)[C@@H]4NC(=O)[C@@H](NC2=O)c2cc(O)cc(c2)Oc2cc1ccc2O)c1ccc(O)c(c1)-c1c(O)cc(O)cc1[C@@H](C(=O)N1CCOCC1)NC3=O
MIC [1]: 0.016 µg/mL (≈ 0.0126 µM) | MIC [2]: 0.12 µg/mL (≈ 0.0946 µM) | MIC [3]: 0.12 µg/mL (≈ 0.0946 µM) | MIC [4]: 16 µg/mL (≈ 12.6 µM) | ED50 [5]: 1.02 mg/kg | MIC [6]: 64 µg/mL (≈ 50.5 µM) | MIC [7]: 64 µg/mL (≈ 50.5 µM) | MIC [8]: 0.12 µg/mL (≈ 0.0946 µM) | MIC [9]: 0.06 µg/mL (≈ 0.0473 µM)

SMILES: N[C@H]1C(=O)N[C@@H]2Cc3ccc(c(Cl)c3)Oc3cc4cc(c3O)Oc3ccc(cc3Cl)[C@@H](O)[C@@H]3NC(=O)[C@H](NC(=O)[C@@H]4NC(=O)[C@@H](NC2=O)c2cc(O)cc(c2)Oc2cc1ccc2O)c1ccc(O)c(c1)-c1c(O)cc(O)cc1[C@@H](C(=O)NC1CN2CCC1CC2)NC3=O (stereo not given in full)
MIC [1]: 0.06 µg/mL (≈ 0.0459 µM) | MIC [2]: 0.12 µg/mL (≈ 0.0918 µM) | MIC [3]: 0.06 µg/mL (≈ 0.0459 µM) | MIC [4]: 8 µg/mL (≈ 6.12 µM) | ED50 [5]: 0.46 mg/kg | MIC [6]: 32 µg/mL (≈ 24.5 µM) | MIC [7]: 64 µg/mL (≈ 49 µM) | MIC [8]: 0.06 µg/mL (≈ 0.0459 µM) | MIC [9]: 0.12 µg/mL (≈ 0.0918 µM)

SMILES: N[C@H]1C(=O)N[C@@H]2Cc3ccc(c(Cl)c3)Oc3cc4cc(c3O)Oc3ccc(cc3Cl)[C@@H](O)[C@@H]3NC(=O)[C@H](NC(=O)[C@@H]4NC(=O)[C@@H](NC2=O)c2cc(O)cc(c2)Oc2cc1ccc2O)c1ccc(O)c(c1)-c1c(O)cc(O)cc1[C@@H](C(=O)NCCN1CCOCC1)NC3=O
MIC [1]: 0.016 µg/mL (≈ 0.0122 µM) | MIC [2]: 0.12 µg/mL (≈ 0.0915 µM) | MIC [3]: 0.12 µg/mL (≈ 0.0915 µM) | MIC [4]: 16 µg/mL (≈ 12.2 µM) | ED50 [5]: 2.2 mg/kg | MIC [6]: 64 µg/mL (≈ 48.8 µM) | MIC [7]: 128 µg/mL (≈ 97.6 µM) | MIC [8]: 0.12 µg/mL (≈ 0.0915 µM) | MIC [9]: 0.06 µg/mL (≈ 0.0458 µM)

SMILES: CC(=O)N[C@@H]1[C@H](O[C@@H]2c3ccc(c(Cl)c3)Oc3cc4cc(c3O[C@@H]3O[C@@H](CO)[C@@H](O)[C@H](O)[C@@H]3NC(=O)CCCCCCC(C)C)Oc3ccc(cc3Cl)C[C@H]3NC(=O)[C@H](N)c5ccc(O)c(c5)Oc5cc(O)cc(c5)[C@H](NC3=O)C(=O)N[C@H]4C(=O)N[C@H]3C(=O)N[C@@H]2C(=O)N[C@H](C(=O)NCCCCCCN)c2cc(O)cc(O[C@H]4O[C@H](CO)[C@@H](O)[C@@H](O)[C@@H]4O)c2-c2cc3ccc2O)O[C@@H](CO)[C@@H](O)[C@@H]1O
MIC [1]: 0.06 µg/mL (≈ 0.0303 µM) | MIC [10]: 0.12 µg/mL (≈ 0.0607 µM) | MIC [2]: 0.12 µg/mL (≈ 0.0607 µM) | ED50 [11]: > 300 mg/kg | MIC [3]: 0.12 µg/mL (≈ 0.0607 µM) | ED50 [5]: 0.14 mg/kg | MIC [8]: 0.06 µg/mL (≈ 0.0303 µM) | MIC [9]: 0.12 µg/mL (≈ 0.0607 µM)
